Assay results as given in ChEMBL document CHEMBL1240420, “Synthesis and biological evaluation of cinnamido linked pyrrolo[2,1-c][1,4]benzodiazepines as antimitotic agents” (Eur J Med Chem, 2010).
Counter-ions that a name gives are not always drawn. The source made the active and inactive calls. No cut-off for these calls is given here.

Assays:
SiHa = assay: Cytotoxicity against human SiHa cells after 48 hrs by SRB assay; assay type: functional
How it was run: (§1)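 Cells grown in RPMI 1640 with 10% FBS and 2 mM L-glutamine, plated and left 24 h at 37 °C/5% CO2, then exposed continuously for 48 h to 0.1, 1, 10 and 100 µM in triplicate wells. Fixed with cold TCA (10% final), stained with 0.4% SRB, eluted with 10 mM Tris base, read at 540 nm (690 nm reference). GI50 from [(Ti−Tz)/(C−Tz)]×100 = 50; mean of three determinations.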

MCF7 [1] = assay: Cytotoxicity against human MCF7 cells after 48 hrs by SRB assay; assay type: functional; details: MCF7, 48 h
How it was run: (§2)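 Cells were grown in RPMI 1640 with 10% FBS and 2 mM L-glutamine, plated 24 h before dosing, then given continuous 48 h exposure at 0.1, 1, 10 and 100 µM in triplicate wells. Cells were fixed with cold TCA (10% final, 60 min, 4 °C), stained with 0.4% SRB in 1% acetic acid for 20 min, eluted with 10 mM Tris base, and read at 540/690 nm. GI50 was taken from [(Ti−Tz)/(C−Tz)]×100 = 50; three determinations were averaged.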

HOP-62 = assay: Cytotoxicity against human HOP62 cells after 48 hrs by SRB assay; assay type: functional; details: HOP-62, 48 h; how it was run: as §2
A2780 = assay: Cytotoxicity against human A2780 cells after 48 hrs by SRB assay; assay type: functional; details: A2780, 48 h; how it was run: as §2
COLO 205 = assay: Cytotoxicity against human COLO205 cells after 48 hrs by SRB assay; assay type: functional; details: COLO 205, 48 h; how it was run: as §2
KB = assay: Cytotoxicity against human KB cells after 48 hrs by SRB assay; assay type: functional; how it was run: as §2
[2] = Cytotoxicity against human GURAV cells after 48 hrs by SRB assay; assay type: functional; how it was run: as §2
[3] = Cytotoxicity against human DWD cells after 48 hrs by SRB assay; assay type: functional; how it was run: as §2
PC-3 = assay: Cytotoxicity against human PC3 cells after 48 hrs by SRB assay; assay type: functional; details: PC-3, 48 h; how it was run: as §2
ZR-75-1 = assay: Cytotoxicity against human ZR-75-1 cells after 48 hrs by SRB assay; assay type: functional; details: ZR-75-1, 48 h; how it was run: as §1
A549 = assay: Cytotoxicity against human A549 cells after 48 hrs by SRB assay; assay type: functional; details: A549, 48 h; how it was run: as §2
MCF7 [4] = assay: Cell cycle arrest in human MCF7 cells assessed as accumulation at G2/M phase after 48 hrs using FITC/propidium iodide staining by flow cytometry; assay type: functional, cell-based
How it was run: (§3)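 MCF7 cells in 6-well plates were exposed for 48 h, harvested with trypsin–EDTA, and fixed in ice-cold 70% ethanol at 4 °C for 30 min. They were then stained with a propidium iodide solution containing trisodium citrate and Triton X-100 for 30 min in the dark. DNA content was read by flow cytometry on 20,000 events, and cells were scored by cell-cycle phase from histograms.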

Tubulin (Homo sapiens) = Tubulin (Homo sapiens) (UniProt P68371+Q9H4B7+P0DPH7+P68366+Q13509+Q71U36+P04350+Q3ZCM7+P07437+P68363+Q9BQE3+Q6PEY2+Q13885+Q9BVA1+Q9BUF5); assay: Inhibition of tubulin polymerization in human MCF7 cells at 2.5 uM by immunohistochemistry; assay type: cell-based
How it was run: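 MCF7 cells on glass cover slips exposed 48 h to 2.5 µM. Fixed with 3% paraformaldehyde/0.02% glutaraldehyde, permeabilized in −20 °C methanol, blocked with 1% BSA. Stained with mouse monoclonal anti-tubulin plus FITC secondary, then confocal imaging of microtubule network integrity. Nocodazole and taxol (2.5 µM) run as controls; untreated cells as baseline.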

MCF7 [5] = assay: Cell cycle arrest in human MCF7 cells assessed as accumulation at G0 phase after 48 hrs using FITC/propidium iodide staining by flow cytometry; assay type: functional, cell-based; how it was run: as §3
MCF7 [6] = assay: Induction of apoptosis in human MCF7 cells assessed as nuclear condensation at 2 uM after 48 hrs by fluorescence microscopy; assay type: functional, cell-based
How it was run: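 MCF7 cells on cover slips in 6-well plates treated 48 h at 1–3 µM. Nocodazole and podophyllotoxin (1 µM) served as controls. Fixed in 3% paraformaldehyde/0.02% glutaraldehyde, stained with Hoechst (5 µM, 30 min), washed in PBS and imaged by fluorescence microscopy with DAPI filters. Five fields of view examined.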

[7] = Inhibition of bovine tubulin after 3 hrs; set-up: species or system Bos taurus
How it was run: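 Bovine brain tubulin purified by three polymerization/depolymerization cycles. A340 read every 2 min for 3 h at 37 °C, nocodazole as control. IC50 taken as the concentration halving assembly versus control.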

Bos taurus = organism: Bos taurus; assay: Inhibition of bovine tubulin at 2.5 uM after 3 hrs relative to control

inhibition (Tubulin (Homo sapiens)) | IC50 [7] | inhibition (Bos taurus) | SMILES | GI50 (SiHa) | GI50 (MCF7 [1]) | GI50 (HOP-62) | GI50 (A2780) | GI50 (COLO 205) | GI50 (KB) | GI50 [2] | GI50 [3] | GI50 (PC-3) | GI50 (ZR-75-1) | GI50 (A549) | Activity (MCF7 [4]) | Activity (MCF7 [5]) | Activity (MCF7 [6])
– | – | – | COc1cc(/C=C/C(=O)N2CCOCC2)ccc1OCCCCCCOc1cc2c(cc1OC)C(=O)N1CCC[C@H]1C=N2 | < 100 nM | 150 nM | < 100 nM | < 100 nM | 150 nM | < 100 nM | < 100 nM | 150 nM | 170 nM | 140 nM | < 100 nM | – | – | –
– | – | – | COc1cc(/C=C/C(=O)N2CCN(C(=O)c3cc(OC)c(OC)c(OC)c3)CC2)ccc1OCCCCCCOc1cc2c(cc1OC)C(=O)N1CCC[C@H]1C=N2 | 2500 nM | 180 nM | 2600 nM | 180 nM | 2100 nM | 1900 nM | 1900 nM | 170 nM | 1900 nM | 210 nM | 160 nM | – | – | –
Active | 27900 nM | 40% | COc1cc(/C=C/C(=O)N2CCN(C(=O)/C=C/c3ccc(OCCCCOc4cc5c(cc4OC)C(=O)N4CCC[C@H]4C=N5)c(OC)c3)CC2)ccc1OCCCCOc1cc2c(cc1OC)C(=O)N1CCC[C@H]1C=N2 | < 100 nM | 150 nM | < 100 nM | < 100 nM | 150 nM | < 100 nM | < 100 nM | 120 nM | 160 nM | 150 nM | < 100 nM | Active | Active | Active
– | – | – | COc1cc2c(cc1O)N=C[C@@H]1CCCN1C2=O | 170 nM | 170 nM | 150 nM | 140 nM | 110 nM | 170 nM | 160 nM | – | 200 nM | – | 160 nM | – | – | –
– | – | – | COc1cc(/C=C/C(=O)N2CCN(C(=O)/C=C/c3ccc(OCCCCCCOc4cc5c(cc4OC)C(=O)N4CCC[C@H]4C=N5)c(OC)c3)CC2)ccc1OCCCCCCOc1cc2c(cc1OC)C(=O)N1CCC[C@H]1C=N2 | < 100 nM | 1900 nM | < 100 nM | < 100 nM | < 100 nM | < 100 nM | < 100 nM | < 100 nM | 150 nM | 210 nM | 150 nM | – | – | –
– | – | – | COc1cc(/C=C/C(=O)N2CCN(C(=O)c3cc(OC)c(OC)c(OC)c3)CC2)ccc1OCCCCOc1cc2c(cc1OC)C(=O)N1CCC[C@H]1C=N2 | 170 nM | 140 nM | 170 nM | 150 nM | < 100 nM | 150 nM | 110 nM | 110 nM | < 100 nM | 150 nM | 120 nM | – | – | –
– | – | – | COc1cc(/C=C/C(=O)N2CCOCC2)ccc1OCCCCCOc1cc2c(cc1OC)C(=O)N1CCC[C@H]1C=N2 | 170 nM | < 100 nM | 170 nM | 140 nM | < 100 nM | 150 nM | 160 nM | < 100 nM | < 100 nM | < 100 nM | < 100 nM | – | – | –
– | – | – | COc1cccc2c1C(=O)c1c(O)c3c(c(O)c1C2=O)C[C@@](O)(C(=O)CO)C[C@@H]3O[C@H]1C[C@H](N)[C@H](O)[C@H](C)O1 [DOXORUBICIN HYDROCHLORIDE] | 150 nM | < 100 nM | 120 nM | < 100 nM | 130 nM | 130 nM | 140 nM | 120 nM | 160 nM | 120 nM | < 100 nM | – | – | –
– | – | – | COc1cc(/C=C/C(=O)N2CCN(C(=O)/C=C/c3ccc(OCCCCCOc4cc5c(cc4OC)C(=O)N4CCC[C@H]4C=N5)c(OC)c3)CC2)ccc1OCCCCCOc1cc2c(cc1OC)C(=O)N1CCC[C@H]1C=N2 | 2000 nM | 1000 nM | 180 nM | 160 nM | < 100 nM | 2000 nM | 2300 nM | < 100 nM | < 100 nM | < 100 nM | 110 nM | – | – | –
– | – | – | COc1cc(/C=C/C(=O)N2CCN(C(=O)/C=C/c3ccc(OCCCOc4cc5c(cc4OC)C(=O)N4CCC[C@H]4C=N5)c(OC)c3)CC2)ccc1OCCCOc1cc2c(cc1OC)C(=O)N1CCC[C@H]1C=N2 | 160 nM | < 100 nM | 150 nM | 120 nM | < 100 nM | 140 nM | 140 nM | < 100 nM | 150 nM | < 100 nM | < 100 nM | – | – | –
– | – | – | COc1cc(/C=C/C(=O)N2CCN(C(=O)c3cc(OC)c(OC)c(OC)c3)CC2)ccc1OCCCCCOc1cc2c(cc1OC)C(=O)N1CCC[C@H]1C=N2 | 140 nM | 130 nM | 150 nM | 110 nM | < 100 nM | 120 nM | 130 nM | < 100 nM | 140 nM | 140 nM | 110 nM | – | – | –
Active | 16400 nM | 40% | COc1cc(/C=C/C(=O)N2CCOCC2)ccc1OCCCCOc1cc2c(cc1OC)C(=O)N1CCC[C@H]1C=N2 | 140 nM | 140 nM | 160 nM | 120 nM | 120 nM | 130 nM | 130 nM | < 100 nM | 140 nM | 150 nM | 110 nM | Active | Active | Active
– | – | – | COc1cc(/C=C/C(=O)N2CCOCC2)ccc1OCCCOc1cc2c(cc1OC)C(=O)N1CCC[C@H]1C=N2 | 120 nM | < 100 nM | 140 nM | < 100 nM | 100 nM | < 100 nM | 100 nM | < 100 nM | 130 nM | 120 nM | < 100 nM | – | – | –
